The values that follow come from PMC2141641 (The Journal of Cell Biology, 1997).

Assay [1] concerns endothelial cells. As to conditions: cited from earlier work.
A further assay deals with CD36 null animals. Particulars: ref Febbraio, M., O.V. Volpert, N.P. Bouck, and R.L. Silverstein, unpublished data; cited from earlier work.
The subject of assay [2] is neovascularization in vivo. As to conditions: ref O'Reilly et al., 1994; cited from earlier work.
In assay [3] the test system is Human dermal microvascular endothelial cells (HMVECs). Description: Endothelial cell migration assay, HMVECs. In kind it is cell-based. Particulars: for inhibition of bFGF-induced HMVEC migration by other CD36 ligands / effect on migration when tested alone: 2 μg/ml. The method, boiled down: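 Human dermal microvascular cells (passages 6–9) were serum-starved and then migrated in a Boyden chamber 4 h at 37°C toward bFGF. Collagen I, LDL and copper-oxidized LDL were tested at 2 μg/ml, with or without 10 μg/ml anti-CD36 IgG added to both wells. Quadruplicate wells, two experiments. Counts were normalized to bFGF minus control-medium background. Two-tailed t test was run on raw data.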

The subject of assay [4] is Bovine adrenal capillary endothelial cells (BCECs). Description: Endothelial cell migration assay, BCECs. In kind it is cell-based. The method, boiled down:
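Bovine adrenal capillary cells (DME, 10% donor calf serum, 1% endothelial mitogen; passage 15) were starved overnight in DME/0.1% BSA. 3 × 10^4 cells/well were attached 2 h at 37°C to a gelatinized membrane in an inverted Boyden chamber, then reinverted. GST–CD36 fusion proteins were preincubated with 2 nM TSP-1, warmed to room temperature, and added to the top wells. Migration to bFGF ran 4 h at 37°C. Migrated cells/10 high-power fields counted; normalized to bFGF minus background.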

For assay [5], the system named is endothelial cells. As to conditions: in vitro; ref Tolsma et al., 1997; cited from earlier work.
In assay [6] the test system is neovascularization, rodent cornea. Particulars: rodent cornea assay; ref Good et al., 1990; Tolsma et al., 1993; cited from earlier work.
Assay [7] concerns CD36-transfected HUVECs. Description: Tube formation assay in Matrigel, CD36-transfected HUVECs. Format: cell-based, human. As to conditions: 24 h at 37°C, endogenous TSP-1 expression by clones.
The subject of assay [8] is neovascularization, polyvinyl sponge. As to conditions: polyvinyl sponge assay; ref Good et al., 1990; Tolsma et al., 1993; cited from earlier work.
The test system of assay [9] is Melanoma cells not transfected with CD36. Particulars: ref Silverstein et al., 1992; cited from earlier work.
The next assay has as its system CD36. Particulars: cited from earlier work.
Assay [10] deals with CD36-transfected HUVECs. Put plainly: Migration assay of CD36-transfected HUVEC clones. As to conditions: TSP-1 2 nM, bFGF. Format: cell-based, human. The gist of the method: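 HUVECs at passage 2 were lipofected with a CD36 plasmid (30 μg DNA, 5 h, 37°C) and selected in 100 μg/ml G418. Cloned lines were checked for CD36 by flow cytometry. Clones migrated toward bFGF in a Boyden chamber (4 h, 37°C) with 2 nM TSP-1, with or without 10 μg/ml anti-CD36 antibody OKM-5. Four experiments; normalized to bFGF minus background.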

The test system of assay [11] is endothelial cells. As to conditions: in vitro; ref Iruela-Arispe et al., 1991; DiPietro et al., 1994; Canfield and Schor, 1995; cited from earlier work.

On to Angiostatin, for which the “inhibition of endothelial cell migration in vitro by angiostatin” value in the assay with endothelial cells [1] (ref Gately et al., 1996) is “well-established inhibitor of endothelial cell migration in vitro”. The “inhibition of corneal neovascularization in CD36 null animals” value with CD36 null animals is reported as “not by angiostatin is defective in CD36 null animals”. In addition, the “inhibition of angiogenesis in vivo by angiostatin” value in [2] is given as “of angiogenesis in vivo”. Moreover, the “inhibition of HMVEC migration by angiostatin” value in assay [3] (angiostatin 2 μg/ml, bFGF, control inhibitor) is “inhibition of endothelial cell migration by angiostatin”.
Turning to “FP93-120: GST–CD36 fusion protein containing the TSP-1 binding region, amino acids 93–120 (YRVRFLAKENVTQDAEDNTVSFLQPNGA; left off: GST, end not stated, kept) [reference compound]”, the “block of inhibition of migration by Col overlap peptide” value in assay [4] (Col overlap 30 μM, bFGF, fusion protein preincubated 2 h at 4°C) was “blocked the inhibitory effects of Col overlap”.
For the substance Thrombospondin-1 [TSP-1], in the assay on endothelial cells [5], the “concentration inhibiting lumen formation” value is listed as “below 20 nM”. Moreover, the “prevention of neovascularization in vivo, rodent cornea” value in assay [6] is “able to prevent neovascularization in vivo”. In assay [4] (TSP-1 2 nM), the “inhibition of bFGF-induced migration by TSP-1, BCEC” value is “TSP-1 inhibition of bFGF-induced migration”. The “TSP-1 inhibition of tube formation after CD36 transfection” value with CD36-transfected HUVECs [7] was “became sensitive to TSP-1 inhibition of both migration and tube formation”. In addition, the “concentrations effective in vitro (inhibition of angiogenesis)” value in the assay on endothelial cells [1] (ref Good et al., 1990, Tolsma et al., 1993) is “subnanomolar”. Moreover, the “concentration inhibiting endothelial cell migration (biphasic dose response)” value in the assay with endothelial cells [1] (ref Taraboletti et al., 1990, Tolsma et al., 1993, Gao et al., 1996) is on record as “less than 20 nM”. The “prevention of neovascularization in vivo, polyvinyl sponge” value in [8] is “able to prevent neovascularization in vivo”. For the same substance, in assay [9], the “TSP-1 binding to melanoma cells not transfected with CD36” value is recorded as “do not bind TSP-1”. In the assay on CD36 null animals, the “inhibition of corneal neovascularization in CD36 null animals” value is recorded as “defective in CD36 null animals”. In the assay with CD36 (minimal region of CD36, ref Pearce et al., 1995), the “interaction of TSP-1 with CD36 amino acids 93–120” value is “specific, saturable, and reversible manner”. Further, the “TSP-1 inhibition of migration of CD36-transfected clone 35” value in the assay on CD36-transfected HUVECs [10] (clone 35 (very low CD36)) is listed as “refractory to TSP-1 inhibition”. In the assay on CD36-transfected HUVECs [10] (clones 31 and 36 (higher CD36)), the “TSP-1 inhibition of migration of CD36-transfected clones 31 and 36” value was “sensitive to TSP-1 inhibition”. Moreover, in the assay on endothelial cells [11], the “concentration inhibiting tube formation” value is reported as “below 20 nM”. Besides, the “inhibition of bFGF-induced HMVEC migration by TSP-1” value in assay [3] (TSP-1 2 nM) is “inhibition of bFGF-induced migration of HMVECs by TSP-1”.
Regarding “glutathione-S-transferase [GST, reference compound]”, the “block of TSP-1 inhibition of bFGF-induced migration” value in assay [4] (TSP-1 2 nM, fusion protein preincubated 2 h at 4°C, migration 4 h at 37°C) is reported as “ineffective”.
As to “human type I collagen [human collagen I]”, in assay [3], the “inhibition of bFGF-induced HMVEC migration by other CD36 ligands” value (from here on “inhibition … by other CD36 ligands”) is given as “inhibited bFGF-induced HMVEC migration” and the “effect on migration when tested alone” value was “no significant effect on migration”.
In the case of low-density lipoprotein [LDL], in the assay with CD36 (ref Endemann et al., 1993), the “binding of unoxidized LDL to CD36” value is listed as “unable to bind CD36”. Further, in [3], the “inhibition … by other CD36 ligands” value is listed as “failed to influence HMVEC migration” and the “effect on migration when tested alone” value is “no significant effect on migration”.
On to “oxidized low-density lipoprotein [OxLDL]”, for which, in assay [3], the “inhibition … by other CD36 ligands” value is “inhibited bFGF-induced HMVEC migration” and the “effect on migration when tested alone” value is recorded as “no significant effect on migration”. In assay [3] (bFGF-induced HMVEC migration, data not shown), the “concentration below which ineffective at inhibiting migration” value is “below 0.1 nM”.
